From the EternaBench riboswitch data

Tested on: MS2 coat protein
Experiment: apparent Kd, MS2 coat protein; higher = weaker binding; RNA-MaP array; FMN 200 µM where present
How it was run: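 The titrant was SNAP-549-labelled MS2 coat protein, run from 0.7 or 1.5 nM in doubling steps to 3 µM. It was applied to designs transcribed by stalled E. coli RNA polymerase on Illumina sequencing-chip clusters, without ligand first and then with constant ligand, in 100 mM Tris-HCl pH 7.5, 80 mM KCl, 4 mM MgCl2, BSA, DTT, yeast tRNA and Tween-20. The apparent Kd is the median of filtered per-cluster binding-curve fits, with green signal normalised to red-channel RNA signal and control-cluster median Fmax.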

[1] = designed as: OFF switch for flavin mononucleotide, no ligand
[2] = ligand present: flavin mononucleotide, designed as: OFF switch for flavin mononucleotide
[3] = designed as: ON switch for flavin mononucleotide, no ligand
[4] = ligand present: flavin mononucleotide, designed as: ON switch for flavin mononucleotide

AAAGGACGAGGAUAUACAUGAGGAUCACCCAUGUAAAAAGCGUAGCAAAAGUGCUUAUGUAGAAGGCGUCCAAA
apparent Kd [1]: 0.022 µM | apparent Kd [2]: 0.0592 µM

AAAUUAAGAUGAGGAUAUUGACAUGAGGAUCACCCAUGUAUUUGGGAAUGUUUACUGAAUUCUUACAAGAAGGUAUACGAACUU
apparent Kd [1]: 0.206 µM | apparent Kd [2]: 0.134 µM

GGGUAGAUCCGAGGAUAUACAAUCCGGAAACGGUACAUGAGGAUCACCCAUGUAGAAGGCGGAUCUACAGGUACUAAAGUACCC
apparent Kd [1]: 0.00632 µM | apparent Kd [2]: 0.00865 µM

GUAGCAUACGGAGGAUAUUCAUACCGGAAACGGACAUGAGGAUCACCCAUGUGGCGAAAGCCUUGGAAGAAGGCCGUAUGCUAC
apparent Kd [3]: 0.00396 µM | apparent Kd [4]: 0.00355 µM

CUUUUGUGAGGAUAUCAGUAGUAAAAUAAUAAAAUAACUACUGAGAAGGCACAUGAGGAUCACCCAUGUUCCUC
apparent Kd [1]: 0.0325 µM | apparent Kd [2]: 0.161 µM

GGAUAUAUGAAGGGCGAACGCGCACAUGAGGAUCACCCAUGUAGAAGGCGGUCCGCAACGCGGAUCGAGGAUAUAUAGUAUACG
apparent Kd [1]: 0.0191 µM | apparent Kd [2]: 0.0173 µM

AAACUGCCACAUGAGGAUCACCCAUGUAAAUAAAGUAUUUGGAGAAGGGCGAUAGCAAAGCUAUCGCAGGAUAUUCUCAGGCAG
apparent Kd [3]: 0.0203 µM | apparent Kd [4]: 0.0153 µM

GAGCGAAAGCUCAAUGUCGAUAGCAGAAGGACAUGCAAUAACAUGAAAACAUGAGGAUCACCCAUGUAGGAUAUGCUAUCGACU
apparent Kd [1]: 0.00665 µM | apparent Kd [2]: 0.0445 µM

AAAAAACAUGAGGAUCACCCAUGUGAGGAUAUCUGUAUUCAAUCCUCGGAUUGAAUACAGAGAAGGCACAUGGG
apparent Kd [1]: 0.0266 µM | apparent Kd [2]: 0.0269 µM

GGAUCAUGAGGAUAUCGAGGUUAGUACAUGAGGAUCACCCAUGUUAUCCAGGUCUCGUUUCGAGAAGGCAUGAUCC
apparent Kd [1]: 0.0215 µM | apparent Kd [2]: 0.0299 µM

UCAUACAUGACAUGACAUGAGGAUCACCCAUGUCCAUGUUACAAGGAUAUGUACAUGAAACAUGUACAGAAGGUGUAUUGGACU
apparent Kd [1]: 0.0154 µM | apparent Kd [2]: 0.0294 µM

AAACAUGUCCGAGGAUAUCUGGAAACAUUUUCAAGAGAAGGCGGACAUGAGGAUCACCCAUGUCUCUCCUCAUCAAGUCCAAGU
apparent Kd [1]: 0.00847 µM | apparent Kd [2]: 0.0462 µM

AAUAUGUGAGGAUAUCAGGUGUGCUAGCGUACUGGUACAUCUGAGAAGGCACAUGAGGAUCACCCAUGUAUCUU
apparent Kd [1]: 0.0244 µM | apparent Kd [2]: 0.0874 µM

AAAAGGCUAGGAUAUACAUGAGGAUCACCCAUGUGAGGGCACGGCCGGCGCGGGCCCGGUAGAAGGAGUCAAAA
apparent Kd [1]: 0.0184 µM | apparent Kd [2]: 0.0175 µM

UUUUUUUUACAGAAGGGAAUCAUGAUUUUUUGUUUUUACAUGAGGAUCACCCAUGUUUAUCUUUUUCAGGAUAUGUAUUUUUUU
apparent Kd [3]: 0.0613 µM | apparent Kd [4]: 0.032 µM

GAAGCAUGCAAUAACAUGAGGAUCACCCAUGUGAAAACACGUGAGGAUAUUGAUCUGAAGAAGAUCGAGAAGGCACCGUGCUAA
apparent Kd [3]: 0.0134 µM | apparent Kd [4]: 0.00992 µM

GGAGGACAUCAAUACAUGAGGAUCACCCAUGUCGAAUGAUAUGAGGAUAUGCAUCGGAAAACGAUGUAGAAGGCAUAGUCCUCC
apparent Kd [3]: 0.0151 µM | apparent Kd [4]: 0.00606 µM

UUGGACAUCGUAGGAUAUGUAGGAUAUUCCUACAUGAGGAUCACCCAUGUUGACAUGGAAGAAGGACAGAAGGACGAUGUCCAU
apparent Kd [3]: 0.207 µM | apparent Kd [4]: 0.00412 µM

UUAUAAAAGCAGAAGGGCCGAUUAAGGAUCCGCAUGGCGCUGGACAUGAGGAUCACCCAUGUAAGGCAGGAUAUGCAAAAUAAG
apparent Kd [1]: 0.458 µM | apparent Kd [2]: 0.0248 µM

UAGGACUUCGUAGGAUAUGUAUUUGAUUUCUACAUGAGGAUCACCCAUGUUUGCAUUUUUUUUUGACAGAAGGACGUGGUCGAA
apparent Kd [3]: 0.0303 µM | apparent Kd [4]: 0.0173 µM

AUAUGAUAGAUAGGAUAUACUAUGGUUGAAGAAGUAGAAGGAUCAAUAGGGAAAUGUACAUGAGGAUCACCCAUGUUAUGGAUU
apparent Kd [3]: 0.0297 µM | apparent Kd [4]: 0.0269 µM

UGCGUACAAGCAAACAUGAGGAUCACCCAUGUGGUCUCAUGCGAGGAUAUCGGGAAGGAGGAUUCCGAGAAGGUGCGGUGAGCC
apparent Kd [3]: 0.116 µM | apparent Kd [4]: 0.0279 µM

CGCAAGGAUACAUGAGGAUCACCCAUGUCAGAAAGGGUAAUCAGAAGGUACAAUUAGAGAUAGAGUAAGGAUAUGAAAUUUGCG
apparent Kd [3]: 0.966 µM | apparent Kd [4]: 0.313 µM

UCGAGGUCAGGAUAUACAUGAGGAUCACCCAUGUUGAGAGAAGGUAGGAAAAGAGUAGGUAGAAGGGACGAGAG
apparent Kd [1]: 0.0337 µM | apparent Kd [2]: 0.0338 µM

CUCAUCCUUACAGGCUGAGACAUGAGGAUCACCCAUGUAGGGAGAAGGGAGUUGGGCAUCUUGACUCAGGAUAUCCCGAAAGAC
apparent Kd [3]: 0.733 µM | apparent Kd [4]: 0.0837 µM

AAUAAACUCACAGGAUAUAGCAUCGACGUUGCGAACUUAGCGACGUCGAUGCUAGAAGGGUGAAAACAUGAGGAUCACCCAUGU
apparent Kd [3]: 0.0309 µM | apparent Kd [4]: 0.0134 µM

GGUACUCAAAGAGUACAAGAAAGAACAUGAGGAUCACCCAUGUAGGAUAUGCUACUCAAAGAGUAGCAGAAGGACAUGUGCAGC
apparent Kd [1]: 0.0306 µM | apparent Kd [2]: 0.103 µM

AUCAGCUCGUCAGGAUAUACGUCACUGAGUCAGCAGUGUGGUAAGAUCACAUGAGGAUCACCCAUGUAGAAGGGACGAGCUGAU
apparent Kd [1]: 0.0163 µM | apparent Kd [2]: 0.241 µM

GGAUAGGACAGAGGAUAUACGUGCUAGAGAUACUAGCAAAAUUUCCUCACAUGAGGAUCACCCAUGUAGAAGGCUGUCCUAUCU
apparent Kd [1]: 0.0452 µM | apparent Kd [2]: 0.882 µM

AAAAAAAAAACUCAGGAUAUAGAUAAUUGAACAUGAGGAUCACCCAUGUAGUGAAAAAAAAAAAAUUAGAAGGGAGGAAAAAAAAA
apparent Kd [3]: 0.0678 µM | apparent Kd [4]: 0.0588 µM

AGUAAGAUGCAGAAGGUGUCAGCUAGUGCUACGACAUGAGGAUCACCCAUGUACUAGGUAGAGUACAAGGAUAUGCAUCUUACA
apparent Kd [3]: 0.023 µM | apparent Kd [4]: 0.00615 µM

UAUAUAUAGUAAGGAUAUGUAUUUAUUCUAUAAACAGAAGGUACUGACAUGAGGAUCACCCAUGUUUUAGUGUGGGCAUGUAGA
apparent Kd [1]: 0.0399 µM | apparent Kd [2]: 0.0388 µM

CAUUAAUUAAUUAGUUUAUAAAUACAGGAUAUGUUACAUGAGGAUCACCCAUGUUUACAUGGGAUACAGAAGGGUAAAUCAAUA
apparent Kd [1]: 0.192 µM | apparent Kd [2]: 0.145 µM

UAUAAGUCUCAUGUAACAUGAGGAUCACCCAUGUCAUAUUGUAGAAGGAUGAUAAUAUGUAUAUCAUAGGAUAUACUAUAUGUU
apparent Kd [1]: 0.0209 µM | apparent Kd [2]: 0.0196 µM

UUUAUUUUUAGAGGAUAUAUUGUGUGUGAGAGAAUAGAAGGCUAAACAUACAUGAACAUGAGGAUCACCCAUGUCACCCAUGUU
apparent Kd [3]: 0.0782 µM | apparent Kd [4]: 0.0549 µM

AAGUUAUAUACAUGAGGAUCACCCAUGUCAAAGGGAGUAAUCAGAAGGUACUAUUCAAUAAUUAGUAAGGAUAUGAAUUUUUAG
apparent Kd [3]: 0.0395 µM | apparent Kd [4]: 0.0306 µM

CCUGUGUGAGGAUAUCUACGCCAUGUCUUUGACAUGGCGCAAGAGAAGGCACAUGAGGAUCACCCAUGUACUUC
apparent Kd [1]: 0.0226 µM | apparent Kd [2]: 0.135 µM

UGUUAAUUGUAGAAGGGUGACAUGAGGAUCACCCAUGUACUAAUGCGAUUUACGGCGCAUGUUCCACAGGAUAUACAGUUGAGU
apparent Kd [3]: 1.27 µM | apparent Kd [4]: 0.274 µM

GGUUGGCGAGGAUAUACAUGAGGAUCACCCAUGUGGUCCUGUGGCAAAAAAAACCUUUGUAGAAGGCGCGGGUC
apparent Kd [1]: 0.354 µM | apparent Kd [2]: 0.285 µM

CCAGGCUUCGAGAAGGACAUGAGGAUCACCCAUGUGCGUGUAAAACAGCCAAAAGGCUGCAUCAUGUAGGAUAUCGGAGUCUGC
apparent Kd [1]: 0.275 µM | apparent Kd [2]: 0.0955 µM

AGCUGUGGCCGAGGAUAUCACGAACCAUGGAAAACCAUGGAACUCAUACAUGAGGAUCACCCAUGUGAGAAGGCGGUCUCAGCA
apparent Kd [1]: 0.0341 µM | apparent Kd [2]: 0.0296 µM

GGCAUAAUGUAGGAUAUCGUAUUGGAAACAAUACGAGAAGGGCAAACAUGAGGAUCACCCAUGUUCCUUAAGCC
apparent Kd [1]: 0.0185 µM | apparent Kd [2]: 0.019 µM

GUCAUGUCAGGAUAUGCUUAUGAUGAGUGCUCAGACAUGAUGCAGAAGGGACAUGAGGAUCACCCAUGUACUGA
apparent Kd [1]: 0.0224 µM | apparent Kd [2]: 0.0268 µM

UACAUGAGGAUCACCCAUGUUUUGUCGUGUAUGGUAUUUAUCUAGGAUAUCAAUGUAUUUAUGUAUGAGAAGGAGAAUAUUAAU
apparent Kd [1]: 0.0457 µM | apparent Kd [2]: 0.0373 µM

GUCAGCUCGUGAGGAUAUACAACACUGCUUCGGCAGUUUAUUAAGAUCACAUGAGGAUCACCCAUGUAGAAGGCACGAGCUGAU
apparent Kd [1]: 0.0144 µM | apparent Kd [2]: 0.264 µM

CUUUUGUGAGGAUAUUCGUAGUAAAUGAAUAAAAUUAUUACGGAGAAGGCACAUGAGGAUCACCCAUGUUCCUC
apparent Kd [1]: 0.0422 µM | apparent Kd [2]: 0.343 µM

AACCUAAAACAGAAGGCCAAAUACAUGAGGAUCACCCAUGUCGAAUCAUGGAGGAUAUGUUAUUAAUUACUCGCAGAUGAGUGC
apparent Kd [3]: 0.07 µM | apparent Kd [4]: 0.00749 µM

AUUGUAUAGGAAGGAUAUAGAAUAUUAUUUUAACAUGAGGAUCACCCAUGUAACCUUAUGUGUAGCUAGAAGGUCCAUUUAUUA
apparent Kd [1]: 0.0996 µM | apparent Kd [2]: 0.15 µM

AGAAAACAUGAGGAUCACCCAUGUAGAAAUAUGGGAGGAUAUACAAAGACGAAAGUCGAGGUAGAAGGCCUAAAGA
apparent Kd [3]: 0.1 µM | apparent Kd [4]: 0.0234 µM

UUUUUGUAAGAGAAGGAGGACUUCAUGAGGAUCACCCAUGUGUUAGUACUUAGGAUAUUUGACAACAUGAGGAUCACCCAUGUC
apparent Kd [3]: 0.072 µM | apparent Kd [4]: 0.0701 µM

UGUACGGACAUGAGGAUCACCCAUGUAACCAAGCAGUUGGUACAGGAUAUCGCUUAGUGACUGAGCGAGAAGGGUGGUUCUGCA
apparent Kd [3]: 0.0452 µM | apparent Kd [4]: 0.0626 µM

AGUUCCUCCGCAGGAUAUGUGCUCUUUAUCACAUGAGGAUCACCCAUGUCAGCCGAAACGGCGAGACAGAAGGGUGGUGGUGCC
apparent Kd [3]: 0.213 µM | apparent Kd [4]: 0.169 µM

GUCAGCUCGUGAGGAUAUACAACACUGCUUCGGCAGUGUAUUAAGGUCACAUGAGGAUCACCCAUGUAGAAGGCACGAGCUGAU
apparent Kd [1]: 0.00812 µM | apparent Kd [2]: 0.105 µM

UAUUUACAUGAGGAUCACCCAUGUCAGGAUAUGUUUCUAUCGUCGAAAGAUGAUAUUUGCAGAAGGGACAAUAU
apparent Kd [1]: 0.0361 µM | apparent Kd [2]: 0.0725 µM

GCGCACUAAGUGAGGAUAUCGAUUUUUUUUAGGAUCGAGAAGGCACAUGAGGAUCACCCAUGUUUGACGUGCGC
apparent Kd [1]: 0.0155 µM | apparent Kd [2]: 0.0152 µM
